Inhibition and IC50 data for eight compounds are collected here from ChEMBL document CHEMBL1128216, “Rational design and synthesis of small molecule, non-oligosaccharide selectin inhibitors: (alpha-D-mannopyranosyloxy)biphenyl-substituted carboxylic acids” (J Med Chem, 1995).

SMILES strings stand for the structures.

Test [1] addresses T1, P-selectin (Homo sapiens) (UniProt P16109).
T1 sequence (whole entry): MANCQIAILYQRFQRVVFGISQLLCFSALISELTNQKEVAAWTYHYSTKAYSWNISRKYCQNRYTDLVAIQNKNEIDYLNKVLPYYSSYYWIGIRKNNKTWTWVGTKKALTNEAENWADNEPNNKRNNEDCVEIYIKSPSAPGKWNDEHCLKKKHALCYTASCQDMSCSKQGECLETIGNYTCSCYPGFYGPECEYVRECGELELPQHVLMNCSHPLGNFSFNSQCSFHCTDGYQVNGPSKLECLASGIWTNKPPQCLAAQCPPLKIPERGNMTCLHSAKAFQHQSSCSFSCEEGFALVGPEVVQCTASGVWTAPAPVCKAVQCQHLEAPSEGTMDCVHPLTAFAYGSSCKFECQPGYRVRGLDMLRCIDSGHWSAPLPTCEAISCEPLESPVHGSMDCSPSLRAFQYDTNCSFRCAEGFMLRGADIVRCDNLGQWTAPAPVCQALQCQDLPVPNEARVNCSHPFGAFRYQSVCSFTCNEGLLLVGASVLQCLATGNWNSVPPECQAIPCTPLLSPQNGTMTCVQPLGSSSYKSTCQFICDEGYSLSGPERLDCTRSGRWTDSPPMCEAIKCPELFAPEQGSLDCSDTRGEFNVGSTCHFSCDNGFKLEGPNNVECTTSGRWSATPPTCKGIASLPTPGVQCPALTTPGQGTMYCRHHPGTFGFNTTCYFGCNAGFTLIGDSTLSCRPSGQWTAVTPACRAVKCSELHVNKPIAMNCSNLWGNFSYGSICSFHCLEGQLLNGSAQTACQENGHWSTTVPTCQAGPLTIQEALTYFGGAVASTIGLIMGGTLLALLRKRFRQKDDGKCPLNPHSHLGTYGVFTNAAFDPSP
The experiment in a line: In vitro inhibitory activity against sialyl Lewis X expressing HL60 cell binding Selectin P at 20 mM concentration. The test is classed as cell-based. Conditions: HL-60.

Test [2] concerns the target T2, E-selectin (Homo sapiens) (UniProt P16581).
T2 sequence (whole entry): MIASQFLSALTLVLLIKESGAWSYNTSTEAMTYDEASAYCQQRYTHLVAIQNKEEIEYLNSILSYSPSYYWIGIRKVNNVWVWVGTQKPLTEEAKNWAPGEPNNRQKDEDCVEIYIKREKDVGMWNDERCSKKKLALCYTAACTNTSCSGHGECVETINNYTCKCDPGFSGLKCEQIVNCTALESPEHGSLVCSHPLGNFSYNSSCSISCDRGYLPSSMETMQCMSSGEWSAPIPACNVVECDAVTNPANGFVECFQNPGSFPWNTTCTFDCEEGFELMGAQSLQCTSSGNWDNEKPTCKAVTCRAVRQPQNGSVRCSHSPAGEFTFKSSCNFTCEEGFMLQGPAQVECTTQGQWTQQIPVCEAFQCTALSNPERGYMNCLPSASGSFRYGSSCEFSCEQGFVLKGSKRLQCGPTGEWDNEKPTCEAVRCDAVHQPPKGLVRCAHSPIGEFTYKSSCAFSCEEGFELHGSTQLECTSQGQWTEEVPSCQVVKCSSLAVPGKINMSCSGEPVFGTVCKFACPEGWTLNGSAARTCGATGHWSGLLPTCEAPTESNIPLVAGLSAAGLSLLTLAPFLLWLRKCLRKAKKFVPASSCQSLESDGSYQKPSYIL
In words: In vitro inhibitory activity against sialyl Lewis X expressing HL60 cell binding to recombinant human E-selectin at 20 mM concentration. Conditions: HL-60. The test is classed as cell-based. A digest of the protocol: (§1)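 Human E-selectin (lectin, EGF and two complement repeats) fused to mouse IgG was captured on anti-mouse IgG magnetic beads overnight at 4 °C. Wells were pre-blocked with 3% BSA/PBS. Compound in PBS was mixed with calcein-labelled HL60 cells (10⁷/mL, RPMI 1640 + 10% FCS) and beads (4 × 10⁶/mL) for 10 min at room temperature. Unbound cells were removed magnetically with two PBS washes, and bound cells were lysed in 1% NP40.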

Test [3] concerns the target T3, L-selectin (Mus musculus) (UniProt P18337).
T3 sequence (whole entry): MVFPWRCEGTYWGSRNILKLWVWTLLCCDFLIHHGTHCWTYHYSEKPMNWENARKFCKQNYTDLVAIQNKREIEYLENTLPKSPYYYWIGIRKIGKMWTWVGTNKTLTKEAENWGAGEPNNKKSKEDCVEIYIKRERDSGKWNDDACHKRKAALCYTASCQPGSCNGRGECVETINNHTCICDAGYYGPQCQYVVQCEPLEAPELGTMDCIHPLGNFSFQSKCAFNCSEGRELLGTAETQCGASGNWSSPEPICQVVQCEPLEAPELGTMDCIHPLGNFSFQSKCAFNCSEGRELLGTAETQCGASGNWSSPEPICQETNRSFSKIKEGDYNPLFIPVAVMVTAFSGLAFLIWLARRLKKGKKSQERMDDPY
In words: In vitro inhibitory activity against sialyl Lewis X expressing HL60 cell binding to Selectin L at 3 mM concentration. As to conditions: HL-60.

The target of test [4] is T3, L-selectin (Mus musculus). The experiment in a line: In vitro inhibitory activity against sialyl Lewis X expressing HL60 cell binding to Selectin L at 6 mM concentration. Conditions: HL-60. The test is classed as cell-based.
Test [5] concerns the target T2, E-selectin (Homo sapiens). In words: In vitro inhibitory activity against sialyl Lewis X expressing HL60 cell binding to recombinant human E-selectin at 17 mM concentration. The test is classed as cell-based. As to conditions: HL-60. A digest of the protocol: as §1
A further test deals with T4, P-selectin (Homo sapiens, UniProt P16109).
T4 sequence (P16109 whole entry): T1 sequence (whole entry)
In words: In vitro inhibitory activity against sialyl Lewis X expressing HL60 cell binding Selectin P. The test is classed as cell-based, HL-60.

Another test deals with T5, E-selectin (Homo sapiens, UniProt P16581).
T5 sequence (P16581 whole entry): T2 sequence (whole entry)
In words: In vitro inhibition of HL60 (human leukemia) cell binding to human recombinant e-selectin. The test is classed as cell-based, HL-60. A digest of the protocol:
as §1

The target in test [6] is T1, P-selectin (Homo sapiens). In words: In vitro inhibitory activity against sialyl Lewis X expressing HL60 cell binding Selectin P at 27 mM concentration. The test is classed as cell-based. Conditions: HL-60.
Test [7] concerns the target T1, P-selectin (Homo sapiens). In words: In vitro inhibitory activity against sialyl Lewis X expressing HL60 cell binding Selectin P at 10 mM concentration. The test is classed as cell-based. As to conditions: HL-60.
For test [8], the target named is T2, E-selectin (Homo sapiens). The experiment in a line: In vitro inhibitory activity against sialyl Lewis X expressing HL60 cell binding to recombinant human E-selectin at 27 mM concentration. The test is classed as cell-based. Conditions: HL-60. A digest of the protocol:
as §1

Test [9] deals with T2, E-selectin (Homo sapiens). The experiment in a line: In vitro inhibitory activity against sialyl Lewis X expressing HL60 cell binding to recombinant human E-selectin at 32 mM concentration. The test is classed as cell-based. As to conditions: HL-60. The gist of the method:
as §1

Test [10] addresses T3, L-selectin (Mus musculus). In words: In vitro inhibitory activity against sialyl Lewis X expressing HL60 cell binding Selectin L at 5 mM concentration. The test is classed as cell-based. As to conditions: HL-60.
For test [11], the target named is T1, P-selectin (Homo sapiens). In words: In vitro inhibitory activity against sialyl Lewis X expressing HL60 cell binding Selectin P at 25 mM concentration. The test is classed as cell-based. Conditions: HL-60.
Test [12] has as its target T3, L-selectin (Mus musculus). In words: In vitro inhibitory activity against sialyl Lewis X expressing HL60 cell binding to Selectin L at 8 mM concentration. The test is classed as cell-based. Conditions: HL-60.
In test [13] the target is T1, P-selectin (Homo sapiens). In words: In vitro inhibitory activity against sialyl Lewis X expressing HL60 cell binding Selectin P at 24 mM concentration. The test is classed as cell-based. Conditions: HL-60.

For the compound `O=C(O)CCC(=O)c1ccc(-c2ccccc2O[C@H]2O[C@H](CO)[C@@H](O)[C@@H](O)[C@@H]2O)cc1`, the inhibition was 0% in [1], 40% in test [2] and 0% in test [3].

Regarding `O=C(O)C(Oc1cccc(-c2ccccc2O[C@H]2O[C@H](CO)[C@@H](O)[C@@H](O)[C@@H]2O)c1)c1ccccc1` (stereo partly specified), the values for the inhibition in test [4] and in test [5] were 0% and 70%, respectively. Also, at P-selectin, the half-inhibitory concentration (IC50) stood at 17 mM.

With `O=C(O)c1cccc(-c2ccccc2O[C@H]2O[C@H](CO)[C@@H](O)[C@@H](O)[C@@H]2O)c1`, at E-selectin, the concentration for half-maximal inhibition (IC50) turned out to be 16 mM. For the same compound, the figures for the inhibition in test [4] and in test [6] were 15% and 0%, respectively.

Take `CC(C(=O)O)c1cccc(-c2ccccc2O[C@H]2O[C@H](CO)[C@@H](O)[C@@H](O)[C@@H]2O)c1` (stereo in doubt; 9s): the inhibition in [4] came out at 0%; in test [7], 30%.

For the compound `NCCCC[C@H](NC(=O)c1ccc(-c2ccccc2O[C@H]2O[C@H](CO)[C@@H](O)[C@@H](O)[C@@H]2O)cc1)C(=O)O`, the inhibition in test [8] amounted to 33%.

Take `O=C(O)C[C@@H](NC(=O)c1cccc(-c2ccccc2O[C@H]2O[C@H](CO)[C@@H](O)[C@@H](O)[C@@H]2O)c1)C(=O)O`: the values for the inhibition in test [9], in [10] and in test [1] were 0%, 0% and 40%, respectively.

For `O=C(O)COc1ccccc1-c1ccccc1O[C@H]1O[C@H](CO)[C@@H](O)[C@@H](O)[C@@H]1O`, the IC50 on E-selectin was 20 mM. Also, the inhibition in [11] turned out to be 20%; in test [12], 0%.

`O=C(O)COCc1cccc(-c2ccccc2O[C@H]2O[C@H](CO)[C@@H](O)[C@@H](O)[C@@H]2O)c1`: the half-inhibitory concentration (IC50) on E-selectin is 9.5 mM. For the same compound, the inhibition in test [4] is 30%; in test [13] it was 0%.

Broadly, the inhibition is the drop in the measured response relative to a control, in per cent. One may read the IC50 as the concentration needed to halve the response being measured.
